Screens: PubChem BioAssay, Broad Institute
Only some compounds are listed: those with a hit (about 2.9% of all), similar ones and a draw of the others.
CDK5 p35 inh = CDK5/p35 (human) kinase inhibition | AID 488839 | inhibition, % at 10 µM | Recombinant CDK5/p35, ADP-Glo luminescence, 60 min | 0.01% of 330,000 active | Q00535+Q15078;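 active = highest replicate inhibition of at least 50% and at least 75% of replicates reaching 50%; inconclusive = only one of the two criteria met; inactive = both criteria failed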
Target sequence (Q00535 whole entry, looked up): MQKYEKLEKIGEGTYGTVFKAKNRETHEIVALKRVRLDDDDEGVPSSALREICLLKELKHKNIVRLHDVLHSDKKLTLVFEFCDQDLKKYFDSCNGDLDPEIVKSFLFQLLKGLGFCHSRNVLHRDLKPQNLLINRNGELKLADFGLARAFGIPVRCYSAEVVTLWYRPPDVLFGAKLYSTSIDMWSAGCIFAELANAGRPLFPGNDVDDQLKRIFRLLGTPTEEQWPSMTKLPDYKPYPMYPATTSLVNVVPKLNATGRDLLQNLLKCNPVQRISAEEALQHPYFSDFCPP
Target sequence (Q15078 whole entry, looked up): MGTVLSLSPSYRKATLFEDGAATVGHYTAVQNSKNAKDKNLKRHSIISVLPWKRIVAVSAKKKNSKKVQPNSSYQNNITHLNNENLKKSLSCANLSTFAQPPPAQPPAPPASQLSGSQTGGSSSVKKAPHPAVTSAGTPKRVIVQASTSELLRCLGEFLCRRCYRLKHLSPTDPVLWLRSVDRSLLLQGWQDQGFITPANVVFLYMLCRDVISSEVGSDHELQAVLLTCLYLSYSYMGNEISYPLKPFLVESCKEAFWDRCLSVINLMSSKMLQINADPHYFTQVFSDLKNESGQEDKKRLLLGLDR
Cneo AK release = Cryptococcus neoformans lysis via adenylate kinase release | C. neoformans lysis, adenylate kinase release luminescence, 4 h; normalised: neutral wells 0, clomiphene wells 100 | AID 651654 | lysis activity, % at 15 µM | 0.2% of 360,000 active;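 active = mean lysis activity across replicates of at least 80%, whatever share of replicates individually reach that level; inactive = mean lysis activity below 80%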
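read-out = cell lysis signal | test system = log-phase Cryptococcus neoformans yeast cells | input = cells at 5 × 10^6 per mL | medium = fresh YPD growth medium | signal = luminescent adenylate kinase detection reagent | timing = 4 h at 37 °C static, read 1 h later | dosing = single dose | controls = Clomiphene as positive lysis control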
PAX8 reporter = lowers PAX8-driven luciferase in RMG-I cells | RMG-I TPO-luciferase reporter, SteadyGlo, 24 h | inhibition, % at 12.6 µM | 1.2% of 360,000 active | AID 652154;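 active = mean replicate inhibition at least 60% with every replicate also reaching 60%; inconclusive = only one of the two criteria is met; inactive = mean below 60% and not all replicates reaching 60%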;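 also: luciferase light reporting Pax8 driven TPO promoter activity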
GSIS activator = primary screen for activators of insulin secretion dependent on glucose, INS-1E cells, GLuc reporter luminescence; activation, % at 16.6 µM; AID 743287; INS-1E GLuc reporter insulin secretion, 2-3 h; 0.61% of 370,000 active;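 active = lowest replicate activation of at least 40%, so every replicate reaches that level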
dFosB activator = mouse delta FosB homodimer activation; activation, % at 25 µM; purified delta FosB, TAMRA-CDK5 oligo fluorescence polarization; percent of positive-control signal above neutral wells; P13346; AID 493131; 0.99% of 340,000 active;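 active = mean activation above about 17%, with every replicate also reaching it, limit read from the data, passing the limit was not always enough; inconclusive = only one of the two conditions met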
Env fusion inh = blocks HIV Env-driven cell-cell fusion; inhibition, % at 12.3 µM; HeLa-JRFL Env/CEM21 cell fusion, luciferase; 1.1% of 360,000 active;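 active = mean replicate inhibition score of at least 50 and every replicate individually at or above 50; inconclusive = only one of the two criteria met; inactive = mean below 50 and not all replicates reaching 50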
Each line names hits and unclear results; the compound was inactive in the other large screens; [ ] = another dose, or the depositor's remark.

CCCCCOc1ccc(NC(=O)C(=O)NCCCn2ccnc2)cc1	PAX8 reporter 77
CNC(=O)c1nnsc1S(=O)(=O)c1ccc(Cl)cc1	PAX8 reporter 107.5
Cc1noc(C)c1NC(=O)NCC[C@H]1CC[C@@H](NC(=O)Nc2cccc(Cl)c2)[C@@H](CO)O1	none (no result: CDK5 p35 inh, dFosB activator)
COc1ccc(OC)c2c1C(=O)C(Cl)=C(Cl)C2=O	PAX8 reporter 100, GSIS activator 58, Env fusion inh 94
CC(C)CC#Cc1ccc2c(c1)O[C@@H](CN(C)S(=O)(=O)c1ccc(F)cc1)[C@@H](C)CN([C@H](C)CO)S2(=O)=O	Env fusion inh 62[16.7 µM] (no result: CDK5 p35 inh, dFosB activator)
CC(C)c1ccc(NC2CCCN(C(=O)c3cccnc3)C2)cc1 (stereo not given)	GSIS activator 76
C[C@H](CO)N1C[C@H](C)[C@H](CN(C)S(=O)(=O)c2cccs2)OCCCC[C@H](C)Oc2ccc(NC(=O)Nc3ccc(C(F)(F)F)cc3)cc2C1=O	PAX8 reporter 74.8 (no result: CDK5 p35 inh, dFosB activator)
CCC(=O)Nc1ccc2c(c1)C(=O)N(C)[C@H]1CC[C@@H](CC(=O)NC3Cc4ccccc4C3)O[C@@H]1CO2	none (no result: CDK5 p35 inh, dFosB activator)
COC(=O)C1=C(C)N(Cc2cccc(C(F)(F)F)c2)C(=NCc2ccc(OC)cc2)NC1c1ccccc1 (stereo not given)	Env fusion inh 55 (no result: CDK5 p35 inh, Cneo AK release, GSIS activator, dFosB activator)
CCCC(=O)Nc1ccc2c(c1)OC[C@H](C)N(C(=O)CC)C[C@H](C)[C@H](OC)CN(C)C2=O	none (no result: CDK5 p35 inh, dFosB activator)
O=C(c1cccnc1)N1CCC(Oc2ccc(C(=O)N3CCCC(O)C3)cc2)CC1 (stereo not given)	Cneo AK release 111
O=C(CCN1CCCCC1)N[C@H]1CC[C@H](CCn2cc(-c3ccccc3)nn2)O[C@@H]1CO	Env fusion inh 77[16.7 µM] (no result: CDK5 p35 inh, dFosB activator)
COC(=O)[C@]1(C)N[C@H](CN(C)C(=O)Nc2ccc(C)cc2)[C@@H]2C(=O)N(Cc3ccccc3)C(=O)[C@@H]21	Env fusion inh 64
O=C(Nc1ccc(F)cc1)N1C[C@@H]2[C@H](c3ccccc31)[C@H](CO)N2C(=O)c1ccc(F)cc1	none (no result: CDK5 p35 inh, dFosB activator, Env fusion inh)
CC(=O)NC(=S)Nc1ccccc1C(=O)NC1CCCCC1	none (no result: Cneo AK release)
C[C@@H]1CCCCO[C@@H](CN(C)CC2CC2)[C@H](C)CN([C@H](C)CO)C(=O)c2cc(NC(=O)CCCN(C)C)ccc2O1	none (no result: CDK5 p35 inh, Cneo AK release, PAX8 reporter, dFosB activator, Env fusion inh)
CC(=O)N1[C@H](C(=O)N(C)C)[C@@H](CO)[C@@H]2Cn3c(ccc(-c4ccc(F)cc4)c3=O)[C@@H]21	none (no result: CDK5 p35 inh, dFosB activator, Env fusion inh)
Cc1cc(C(=O)Nc2cccc3c2O[C@H](CN(C)S(=O)(=O)c2ccccc2)[C@H](C)CN([C@H](C)CO)C3=O)n(C)n1	Cneo AK release 90 (no result: CDK5 p35 inh, dFosB activator)
CCN1C(=O)[C@H]2[C@@H](c3ccc(C)cc3)N3C(=O)N(c4cccc(Cl)c4)C(=O)[C@@]3(C)[C@H]2C1=O	none
O=C(COC(=O)c1cc(Br)ccc1O)NNC(=O)c1ccc([N+](=O)[O-])cc1	none
Cc1noc(C)c1NC(=O)Nc1ccc2c(c1)C(=O)N(C)[C@H]1CC[C@H](CC(=O)Nc3ccc4c(c3)CCCC4)O[C@@H]1CO2	none (no result: CDK5 p35 inh, dFosB activator)
CCCCCCCCOC(=O)c1nc(Cl)c(Cl)c(N)c1Cl	GSIS activator 60 (no result: Env fusion inh)
CC(C)NC(=O)N(C)C[C@@H]1OCCCC[C@H](C)Oc2ccc(NC(=O)c3ccccc3)cc2C(=O)N([C@H](C)CO)C[C@@H]1C	none (no result: CDK5 p35 inh, Cneo AK release, dFosB activator)
COc1ccc(-c2nc3ccccn3c2NCc2ccc3c(c2)OCO3)cc1	none (no result: PAX8 reporter, GSIS activator, Env fusion inh)
CC(C)Sc1nc2c(c(=O)[nH]c(=O)n2C)n1Cc1ccc(Cl)cc1	GSIS activator 77 (no result: PAX8 reporter, Env fusion inh)
O=C(c1cccnc1)N1CCCCN2[C@H](C1)[C@@H](c1ccc(C#Cc3ccccc3)cc1)[C@@H]2CO	none (no result: CDK5 p35 inh, GSIS activator, dFosB activator, Env fusion inh)
C[C@@H]1CN([C@@H](C)CO)C(=O)Cc2cc(NC(=O)Nc3ccccc3)ccc2O[C@H]1CN(C)Cc1ccc(-c2ccccc2)cc1	PAX8 reporter 68.4 (no result: CDK5 p35 inh, dFosB activator)
CCCCn1c(=N)n(CC(=O)c2ccc(Br)s2)c2ccccc21	PAX8 reporter 72
O=S(=O)(c1cccs1)N1CN(Cc2ccccc2)c2nc3ccccc3nc21	none (no result: Cneo AK release, PAX8 reporter, GSIS activator, Env fusion inh)
O=C(CC1CC1)N1CC2(C1)[C@@H](c1ccccc1)[C@@H](CO)N2C(=O)c1cnccn1	none (no result: CDK5 p35 inh, Cneo AK release, dFosB activator, Env fusion inh)
COc1cc(CO)cc(I)c1O[C@H]1C=C(C(=O)NCCO)C[C@@H](NCc2ccccc2F)[C@@H]1O	none (no result: CDK5 p35 inh, GSIS activator, dFosB activator)
COc1ccc(NC(=O)CCn2c(=S)[nH]c3ccccc3c2=O)cc1Cl	none (no result: CDK5 p35 inh, dFosB activator)
COc1cccc(NC(=O)N[C@H]2CC[C@@H](CC(=O)NCc3ccccn3)O[C@@H]2CO)c1	none (no result: CDK5 p35 inh, dFosB activator)
COc1ccc(NC(=O)c2sccc2SCc2cccc(C(F)(F)F)c2)cc1	Env fusion inh 80.0 (no result: PAX8 reporter, GSIS activator)
COCC(=O)Nc1ccc2c(c1)[C@@H]1C[C@@H](CC(=O)N3CCCCC3)O[C@H](CO)[C@@H]1O2	none (no result: CDK5 p35 inh, dFosB activator)
O=C(C[C@@H]1CC[C@@H]2[C@H](COC[C@H](O)CN2Cc2ccc3c(c2)OCO3)O1)Nc1ccc(-c2ccccc2)cc1	PAX8 reporter 80 (no result: CDK5 p35 inh, dFosB activator)
C[C@H](O)C#Cc1ccc2c(c1)O[C@@H](CN(C)Cc1ccccc1)[C@@H](C)CN([C@@H](C)CO)S2(=O)=O	none (no result: CDK5 p35 inh, PAX8 reporter, dFosB activator)
Cc1ccc(-c2ccc(=O)[nH]n2)cc1	Env fusion inh 56 (no result: Cneo AK release, PAX8 reporter, GSIS activator)
O=C(C(=Cc1ccccc1)CN1CCCCC1)c1ccccc1	PAX8 reporter 104 (no result: Cneo AK release)
C[C@H](CO)N1C[C@H](C)[C@@H](CN(C)Cc2ccc(Cl)c(Cl)c2)OCCCC[C@H](C)Oc2ccc(NC(=O)NC3CCCCC3)cc2C1=O	none (no result: CDK5 p35 inh, dFosB activator)
CCCNC(=O)N1C[C@@H](O)COC[C@H]2O[C@@H](CC(=O)N3CCCCC3)CC[C@@H]21	none (no result: CDK5 p35 inh, dFosB activator, Env fusion inh)
O=C(c1cccc(F)c1)N1CC[C@@H]2[C@H](CO)Nc3ccc(-c4ccc(F)cc4)cc3[C@@H]21	none (no result: CDK5 p35 inh, dFosB activator, Env fusion inh)
NC(c1csc(Nc2ccc(C(F)(F)F)cn2)n1)C1CCCCC1 (stereo not given)	GSIS activator 533.3 (no result: CDK5 p35 inh, dFosB activator)
O=C(N/N=C/c1ccc(OC(=O)c2ccc([N+](=O)[O-])cc2)cc1)c1cccnc1	none
CC(C)NC(=O)Nc1ccc2c(c1)C(=O)N(C)C[C@@H](C)[C@@H](CN(C)S(C)(=O)=O)O2	none (no result: CDK5 p35 inh, Cneo AK release, PAX8 reporter, dFosB activator, Env fusion inh)
C[C@H](CO)N1C[C@H](C)[C@H](CN(C)CC2CC2)OCCCC[C@H](C)Oc2ccc(NC(=O)Nc3ccc(C(F)(F)F)cc3)cc2C1=O	PAX8 reporter 73 (no result: CDK5 p35 inh, Cneo AK release, dFosB activator, Env fusion inh)
O=C(COc1cccc(NC(=O)c2ccccc2)c1)c1ccc(F)cc1	PAX8 reporter 68.9 (no result: Cneo AK release, Env fusion inh)
Cc1ccc(-c2n[nH]c(=S)n2/N=C/C=C/c2ccccc2[N+](=O)[O-])cc1	none (no result: GSIS activator)
